Test [1] concerns Staphylococcus aureus. Description: Antibacterial activity against methicillin resistant Staphylococcus aureus N315 assessed as reduction in bacterial cell viability incubated for 24 hrs by two fold serial dilution method. The test is classed as functional. The settings on record: N315, 24 h. The method in brief:
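MIC by two-fold serial dilution following CLSI, with chloromycin and norfloxacin as reference drugs.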

The subject of a further test is Enterococcus faecalis. In words: Antibacterial activity against Enterococcus faecalis assessed as reduction in bacterial cell viability incubated for 24 hrs by two fold serial dilution method. The test is classed as functional. Put shortly:
(§1)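 Broth two-fold serial dilution run to CLSI guidelines. Chloromycin, norfloxacin and fluconazole served as reference drugs.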

Test [2] deals with Staphylococcus aureus. In words: Antibacterial activity against Staphylococcus aureus assessed as reduction in bacterial cell viability incubated for 24 hrs by two fold serial dilution method. The test is classed as functional. Put shortly: as §1
Test [3] deals with Staphylococcus aureus. Description: Antibacterial activity against Staphylococcus aureus ATCC 25923 assessed as reduction in bacterial cell viability incubated for 24 hrs by two fold serial dilution method. The test is classed as functional. The settings on record: ATCC 25923, 24 h. The method in brief: as §1
In test [4] the test system is Staphylococcus aureus. Description: Antibacterial activity against Staphylococcus aureus ATCC 29213 assessed as reduction in bacterial cell viability incubated for 24 hrs by two fold serial dilution method. The test is classed as functional. The settings on record: ATCC 29213, 24 h. The method in brief:
as §1

A further test relates to Klebsiella pneumoniae. Description: Antibacterial activity against Klebsiella pneumoniae assessed as reduction in bacterial cell viability incubated for 24 hrs by two fold serial dilution method. The test is classed as functional. Put shortly:
as §1

Test [5] deals with Escherichia coli. Description: Antibacterial activity against Escherichia coli ATCC 25922 assessed as reduction in bacterial cell viability incubated for 24 hrs by two fold serial dilution method. The settings on record: ATCC 25922, 24 h. The test is classed as functional. The method in brief: as §1
The test system of test [6] is Escherichia coli. In words: Antibacterial activity against Escherichia coli assessed as reduction in bacterial cell viability incubated for 24 hrs by two fold serial dilution method. The test is classed as functional. Put shortly:
as §1

The subject of test [7] is Pseudomonas aeruginosa. In words: Antibacterial activity against Pseudomonas aeruginosa assessed as reduction in bacterial cell viability incubated for 24 hrs by two fold serial dilution method. The test is classed as functional. The method in brief:
as §1

Test [8] has as its system Pseudomonas aeruginosa. In words: Antibacterial activity against Pseudomonas aeruginosa ATCC 27853 assessed as reduction in bacterial cell viability incubated for 24 hrs by two fold serial dilution method. The test is classed as functional. To be noted: ATCC 27853, 24 h. Put shortly:
as §1

A further test has as its system Acinetobacter baumannii. Description: Antibacterial activity against Acinetobacter baumannii assessed as reduction in bacterial cell viability incubated for 24 hrs by two fold serial dilution method. The test is classed as functional. The method in brief: as §1
The subject of test [9] is Candida albicans. Description: Antifungal activity against Candida albicans assessed as reduction in fungal cell viability incubated for 24 hrs by two fold serial dilution method. The test is classed as functional. Put shortly: as §1
The subject of test [10] is Candida albicans. Description: Antifungal activity against Candida albicans ATCC 90023 assessed as reduction in fungal cell viability incubated for 24 hrs by two fold serial dilution method. The test is classed as functional. To be noted: ATCC 90023, 24 h. The method in brief: as §1
Another test deals with Candida tropicalis. Description: Antifungal activity against Candida tropicalis assessed as reduction in fungal cell viability incubated for 24 hrs by two fold serial dilution method. The test is classed as functional. The method in brief: as §1
Another test concerns Aspergillus fumigatus. Description: Antifungal activity against Aspergillus fumigatus assessed as reduction in fungal cell viability incubated for 24 hrs by two fold serial dilution method. The test is classed as functional. The method in brief:
as §1

In a further test the test system is Candida parapsilosis. Description: Antifungal activity against Candida parapsilosis ATCC 22019 assessed as reduction in fungal cell viability incubated for 24 hrs by two fold serial dilution method. The settings on record: Lodderomyces parapsilosis, ATCC 22019, 24 h.

Values after ≈ are worked out from the molar mass of the structure shown.

On to `CCO/N=C(\C)CN1CCN(c2cc3c(cc2F)c(=O)c(-c2csc(N)n2)cn3CC)CC1`, for which the MIC (in general, the lowest concentration found to suppress growth) with Staphylococcus aureus [1] was found to be 135 µM (≈ 63.8 µg/mL); with Enterococcus faecalis, 68 µM (≈ 32.1 µg/mL); in the test on Staphylococcus aureus [2], 34 µM (≈ 16.1 µg/mL); with Staphylococcus aureus [3] it was 135 µM (≈ 63.8 µg/mL); in the test with Staphylococcus aureus [4], 68 µM (≈ 32.1 µg/mL); in the test with Klebsiella pneumoniae, 135 µM (≈ 63.8 µg/mL). Moreover, the MIC is 68 µM (≈ 32.1 µg/mL) in the test with Escherichia coli [5]; 135 µM (≈ 63.8 µg/mL) with Escherichia coli [6]; 135 µM (≈ 63.8 µg/mL) in the test with Pseudomonas aeruginosa [7]; 135 µM (≈ 63.8 µg/mL) with Pseudomonas aeruginosa [8]; 135 µM (≈ 63.8 µg/mL) in the test with Acinetobacter baumannii; 1080 µM (≈ 512 µg/mL) with Candida albicans [9]. Also, the MIC in the test with Candida albicans [10] came to 542 µM (≈ 256 µg/mL); in the test with Candida tropicalis, 68 µM (≈ 32.1 µg/mL); in the test on Aspergillus fumigatus it was 542 µM (≈ 256 µg/mL); with Candida parapsilosis, 68 µM (≈ 32.1 µg/mL).

With `CCn1cc(-c2csc(N)n2)c(=O)c2cc(F)c(N3CCN(C/C(=N/OC)c4ccc(F)cc4)CC3)cc21`, the MIC in the test with Staphylococcus aureus [1] came out at 238 µM (≈ 128 µg/mL); with Enterococcus faecalis, 475 µM (≈ 256 µg/mL); with Staphylococcus aureus [2] it was 475 µM (≈ 256 µg/mL); in the test on Staphylococcus aureus [3], 238 µM (≈ 128 µg/mL); in the test with Staphylococcus aureus [4], 475 µM (≈ 256 µg/mL); with Klebsiella pneumoniae, 951 µM (≈ 512 µg/mL). The MIC turned out to be 951 µM (≈ 512 µg/mL) with Escherichia coli [5]; 475 µM (≈ 256 µg/mL) in the test with Escherichia coli [6]; 951 µM (≈ 512 µg/mL) with Pseudomonas aeruginosa [7]; 951 µM (≈ 512 µg/mL) in the test on Pseudomonas aeruginosa [8]; 951 µM (≈ 512 µg/mL) in the test on Acinetobacter baumannii; 951 µM (≈ 512 µg/mL) with Candida albicans [9]. The MIC in the test with Candida albicans [10], with Candida tropicalis, with Aspergillus fumigatus and in the test on Candida parapsilosis was 951 µM (≈ 512 µg/mL) in each case.

`CCn1cc(-c2csc(N)n2)c(=O)c2cc(N3CCN(C/C(=N/OC)c4ccc(Cl)cc4Cl)CC3)c(Cl)cc21`: the minimal inhibitory concentration (MIC) with Staphylococcus aureus [1] worked out at 211 µM (≈ 128 µg/mL); with Enterococcus faecalis, 211 µM (≈ 128 µg/mL); in the test with Staphylococcus aureus [2], 422 µM (≈ 256 µg/mL); in the test with Staphylococcus aureus [3], 422 µM (≈ 256 µg/mL); with Staphylococcus aureus [4], 211 µM (≈ 128 µg/mL); in the test on Klebsiella pneumoniae, 422 µM (≈ 256 µg/mL). Also, the MIC in the test with Escherichia coli [5], with Escherichia coli [6], in the test on Pseudomonas aeruginosa [7], in the test on Pseudomonas aeruginosa [8], with Acinetobacter baumannii and in the test on Candida albicans [9] was 422 µM (≈ 256 µg/mL) throughout. Besides, the MIC amounted to 845 µM (≈ 512 µg/mL) in the test with Candida albicans [10], 422 µM (≈ 256 µg/mL) with Candida tropicalis, 422 µM (≈ 256 µg/mL) with Aspergillus fumigatus and 422 µM (≈ 256 µg/mL) with Candida parapsilosis.

For the compound `OC(Cn1cncn1)(Cn1cncn1)c1ccc(F)cc1F` [FLUCONAZOLE], the MIC with Candida albicans [9] turned out to be 13 µM (≈ 3.98 µg/mL); in the test with Candida albicans [10], 7 µM (≈ 2.14 µg/mL); in the test on Candida tropicalis, 26 µM (≈ 7.96 µg/mL); in the test on Aspergillus fumigatus it was 836 µM (≈ 256 µg/mL); in the test on Candida parapsilosis it was 13 µM (≈ 3.98 µg/mL).

As to `CCn1cc(-c2csc(N)n2)c(=O)c2cc(F)c(N3CCN(C/C(C)=N/O)CC3)cc21`, the MIC was found to be 72 µM (≈ 32 µg/mL) with Staphylococcus aureus [1]; 288 µM (≈ 128 µg/mL) in the test on Enterococcus faecalis; 72 µM (≈ 32 µg/mL) in the test on Staphylococcus aureus [2]; 36 µM (≈ 16 µg/mL) in the test on Staphylococcus aureus [3]; 144 µM (≈ 64 µg/mL) in the test on Staphylococcus aureus [4]; 72 µM (≈ 32 µg/mL) in the test on Klebsiella pneumoniae. Moreover, the MIC with Escherichia coli [5] was found to be 72 µM (≈ 32 µg/mL); in the test on Escherichia coli [6], 288 µM (≈ 128 µg/mL); in the test on Pseudomonas aeruginosa [7], 288 µM (≈ 128 µg/mL); in the test with Pseudomonas aeruginosa [8], 144 µM (≈ 64 µg/mL); with Acinetobacter baumannii, 288 µM (≈ 128 µg/mL); with Candida albicans [9] it was 72 µM (≈ 32 µg/mL). Moreover, the MIC with Candida albicans [10] was determined as 72 µM (≈ 32 µg/mL); in the test with Candida tropicalis, 288 µM (≈ 128 µg/mL); with Aspergillus fumigatus it was 288 µM (≈ 128 µg/mL); with Candida parapsilosis it was 72 µM (≈ 32 µg/mL).

As for `CCn1cc(-c2csc(N)n2)c(=O)c2cc(F)c(N3CCN(CC(C)=O)CC3)cc21`, the MIC turned out to be 72 µM (≈ 30.9 µg/mL) in the test on Staphylococcus aureus [1]; 288 µM (≈ 124 µg/mL) in the test with Enterococcus faecalis; 144 µM (≈ 61.9 µg/mL) in the test on Staphylococcus aureus [2]; 288 µM (≈ 124 µg/mL) in the test on Staphylococcus aureus [3]; 575 µM (≈ 247 µg/mL) with Staphylococcus aureus [4]; 72 µM (≈ 30.9 µg/mL) in the test with Klebsiella pneumoniae. For the same compound, the MIC in the test on Escherichia coli [5] is 288 µM (≈ 124 µg/mL); in the test with Escherichia coli [6] it was 1150 µM (≈ 494 µg/mL); in the test on Pseudomonas aeruginosa [7], 288 µM (≈ 124 µg/mL); in the test on Pseudomonas aeruginosa [8], 36 µM (≈ 15.5 µg/mL); in the test with Acinetobacter baumannii, 288 µM (≈ 124 µg/mL); in the test on Candida albicans [9], 575 µM (≈ 247 µg/mL). The MIC with Candida albicans [10] amounted to 144 µM (≈ 61.9 µg/mL); with Candida tropicalis it was 288 µM (≈ 124 µg/mL); in the test with Aspergillus fumigatus it was 575 µM (≈ 247 µg/mL); in the test on Candida parapsilosis, 288 µM (≈ 124 µg/mL).

The values are drawn from ChEMBL document CHEMBL4351006, “A new exploration towards aminothiazolquinolone oximes as potentially multi-targeting antibacterial agents: Design, synthesis and evaluation acting on microbes, DNA, HSA and topoisomerase IV” (Eur J Med Chem, 2019).
